The values that follow come from ChEMBL document CHEMBL3227985, “N-Alkylated 2-aminotetralins: central dopamine-receptor stimulating activity” (J Med Chem, 1979).

Calls of active or inactive are those of the source. No cut-off for these calls is given here.

Series [1] deals with Rattus norvegicus. Briefly: Toxicity in sc dosed Sprague-Dawley rat assessed as gross behaviour at ED50. It is filed as organism-based. Conditions: in vivo.
For series [2], the system named is Rattus norvegicus. The experiment in a line: Central dopamine receptor stimulating activity in reserpenized Sprague-Dawley rat assessed as duration of action of motor activity at 2 umol/kg, sc measured 6 hrs post-reserpine challenge by motility meter analysis. It is filed as functional. An outline of the steps:
(§1)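 Male Sprague-Dawley rats (200-350 g) given reserpine 10 mg/kg ip 6 h before testing. Drug in saline, 2 µmol/kg sc in the neck. Rats then placed singly in photocell motility meters. Counts recorded per 5-min period until effect ceased (<10 counts/5 min), giving duration and AUC. Means of four to six recordings. Testing 1–6 p.m.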

For series [3], the system named is Rattus norvegicus. Briefly: Central serotonin receptor stimulating activity in Sprague-Dawley rat assessed as reduction in 5-HTP accumulation in striatum of brain at 2 umol/kg, sc by spectrophotometric method. It is filed as functional, organism-based. An outline of the steps:
(§2)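 Male Sprague-Dawley rats (200-350 g), reserpinized. Compounds dissolved in saline immediately before use, neutral pH, 10 mL/kg, given sc over a dose range. Aromatic-L-amino-acid decarboxylase inhibited (100 mg/kg). Dopa and 5-HTP accumulation measured spectrophotometrically in striatum, limbic forebrain and remaining hemispheral portions. ED50 = dose giving 50% of maximal reduction versus control portions, estimated from dose-response curves. Experiments run 9–12 a.m.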

Series [4] deals with Rattus norvegicus. The experiment in a line: Central dopamine receptor stimulating activity in Sprague-Dawley rat assessed as reduction in DOPA accumulation in striatum of brain at 2 umol/kg, sc by spectrophotometric method. It is filed as functional. An outline of the steps:
as §2

Series [5] has as its system Rattus norvegicus. The experiment in a line: Central noradrenaline receptor stimulating activity in Sprague-Dawley rat assessed as reduction in DOPA accumulation in hemispheral portion of cerebrum at 2 umol/kg, sc by spectrophotometric method. It is filed as functional, organism-based. An outline of the steps: as §2
The subject of series [6] is Rattus norvegicus. The experiment in a line: Central dopamine receptor stimulating activity in reserpenized Sprague-Dawley rat assessed as latency period of motor activity at 2 umol/kg, sc measured 6 hrs post-reserpine challenge by motility meter analysis. It is filed as functional. An outline of the steps:
as §1

Series [7] deals with Rattus norvegicus. Briefly: Central serotonin receptor stimulating activity in Sprague-Dawley rat assessed as reduction in 5-HTP accumulation in hemispheral portion of cerebrum at 2 umol/kg, sc by spectrophotometric method. It is filed as functional, organism-based. An outline of the steps: as §2
The subject of series [8] is Rattus norvegicus. The experiment in a line: Central serotonin receptor stimulating activity in Sprague-Dawley rat assessed as reduction in 5-HTP accumulation in limbic region of brain at 2 umol/kg, sc by spectrophotometric method. Conditions: Limbic system. It is filed as functional, organism-based. An outline of the steps:
as §2

Series [9] deals with Rattus norvegicus. Briefly: Central dopamine receptor stimulating activity in Sprague-Dawley rat assessed as reduction in DOPA accumulation in limbic region of brain at 2 umol/kg, sc by spectrophotometric method. It is filed as functional. Conditions: Limbic system. An outline of the steps:
as §2

As for `CCCN(CCC)C1CCc2c(cccc2OC)C1.Cl` (centres undefined), the Activity result in the series on Rattus norvegicus [1] is “Non-toxic”. Also, the Time in the series on Rattus norvegicus [2] is recorded as 122 min; with Rattus norvegicus [6], 15 min. Also, the result in the series on Rattus norvegicus [3], with Rattus norvegicus [5], with Rattus norvegicus [7] and in the series with Rattus norvegicus [8] was inactive. In addition, the ED50 with Rattus norvegicus [4] worked out at 0.018 µmol/kg; in the series with Rattus norvegicus [9], 0.013 µmol/kg.

`Br.CCCN(CCC)C1CCc2c(ccc(O)c2O)C1` (centres undefined): the Activity entry with Rattus norvegicus [1] is listed as “Non-toxic”. The Time is 193 min in the series on Rattus norvegicus [2] and 0 min with Rattus norvegicus [6]. In addition, the outcome in the series on Rattus norvegicus [3], with Rattus norvegicus [5], with Rattus norvegicus [7] and with Rattus norvegicus [8] was inactive. The ED50 in the series on Rattus norvegicus [4] and with Rattus norvegicus [9] was 0.007 µmol/kg each time.

As for `CCCCN(CC)C1CCc2c(cccc2OC)C1.Cl` (centres undefined), the Activity result in the series with Rattus norvegicus [1] is “Non-toxic”. Besides, the Time is reported as 140 min in the series on Rattus norvegicus [2] and 16 min in the series with Rattus norvegicus [6]. Further, the result in the series with Rattus norvegicus [3], in the series on Rattus norvegicus [5], with Rattus norvegicus [7] and with Rattus norvegicus [8] was inactive. The ED50 in the series on Rattus norvegicus [4] was 0.079 µmol/kg; in the series on Rattus norvegicus [9], 0.068 µmol/kg.

Turning to `Br.CCCCCN(C)C1CCc2c(O)cccc2C1` (centres undefined), the Activity entry in the series with Rattus norvegicus [1] was “Non-toxic”. In addition, the result with Rattus norvegicus [3], in the series with Rattus norvegicus [5], with Rattus norvegicus [7] and in the series on Rattus norvegicus [8] was inactive. For the same compound, the results for the ED50 in the series on Rattus norvegicus [4] and with Rattus norvegicus [9] were 0.28 µmol/kg and 0.37 µmol/kg, respectively.

For `CCCN(C)C1CCc2c(cccc2OC)C1.Cl` (centres undefined), in the series on Rattus norvegicus [1], the Activity result is on record as “Non-toxic”. Further, the values for the Time in the series on Rattus norvegicus [2] and with Rattus norvegicus [6] were 69 min and 15 min, respectively. The outcome in the series with Rattus norvegicus [3], with Rattus norvegicus [5], in the series with Rattus norvegicus [7] and in the series with Rattus norvegicus [8] was inactive. In addition, the median effective dose (ED50) was 0.096 µmol/kg with Rattus norvegicus [4] and 0.12 µmol/kg with Rattus norvegicus [9].

As to `Br.CCCN(C)C1CCc2c(O)cccc2C1` (centres undefined), in the series with Rattus norvegicus [1], the Activity entry is “Non-toxic”. The Time in the series with Rattus norvegicus [2] is reported as 73 min; with Rattus norvegicus [6], 0 min. For the same compound, the result in the series on Rattus norvegicus [3], with Rattus norvegicus [5], with Rattus norvegicus [7] and with Rattus norvegicus [8] was inactive. In addition, the results for the median effective dose (ED50) with Rattus norvegicus [4] and with Rattus norvegicus [9] were 0.029 µmol/kg and 0.023 µmol/kg, respectively.

As to `Br.CCNC1CCc2c(O)cccc2C1` (centres undefined), the Activity result in the series on Rattus norvegicus [1] is “Non-toxic”. Further, the Time in the series with Rattus norvegicus [2] is recorded as 50 min; in the series with Rattus norvegicus [6], 3 min. Besides, the outcome with Rattus norvegicus [3], with Rattus norvegicus [5], in the series on Rattus norvegicus [7] and with Rattus norvegicus [8] was inactive. Moreover, the ED50 with Rattus norvegicus [4] was 0.066 µmol/kg; with Rattus norvegicus [9], 0.072 µmol/kg.

On to `CCCN(CC)C1CCc2c(cccc2OC)C1.Cl` (centres undefined), for which the Activity entry in the series with Rattus norvegicus [1] is recorded as “Non-toxic”. Moreover, the Time in the series with Rattus norvegicus [2] was 96 min; with Rattus norvegicus [6], 13 min. Moreover, the result in the series on Rattus norvegicus [3], in the series with Rattus norvegicus [5], in the series with Rattus norvegicus [7] and with Rattus norvegicus [8] was inactive. Besides, the ED50 in the series with Rattus norvegicus [4] was found to be 0.062 µmol/kg; with Rattus norvegicus [9] it was 0.065 µmol/kg.

With `Br.CCCCN(CCCC)C1CCc2c(O)cccc2C1` (centres undefined), the Activity entry with Rattus norvegicus [1] was “Non-toxic”. Besides, the result in the series with Rattus norvegicus [3], in the series on Rattus norvegicus [5], in the series on Rattus norvegicus [7] and with Rattus norvegicus [8] was inactive. For the same compound, the ED50 is 2.7 µmol/kg in the series on Rattus norvegicus [4] and 2.9 µmol/kg in the series on Rattus norvegicus [9].

Turning to `Br.CN(C)C1CCc2c(O)cccc2C1` (centres undefined), the Activity result in the series with Rattus norvegicus [1] is “Non-toxic”. Further, the outcome in the series with Rattus norvegicus [3], in the series with Rattus norvegicus [5], in the series with Rattus norvegicus [7] and in the series on Rattus norvegicus [8] was inactive. Also, the ED50 is 0.19 µmol/kg with Rattus norvegicus [4] and 0.39 µmol/kg in the series on Rattus norvegicus [9].

`Br.CCCNC1CCc2c(O)cccc2C1` (centres undefined): in the series on Rattus norvegicus [1], the Activity result is “Non-toxic”. For the same compound, the results for the Time in the series with Rattus norvegicus [2] and in the series on Rattus norvegicus [6] were 45 min and 0 min, respectively. Besides, the outcome in the series on Rattus norvegicus [3], in the series with Rattus norvegicus [5], in the series on Rattus norvegicus [7] and in the series with Rattus norvegicus [8] was inactive. The ED50 with Rattus norvegicus [4] amounted to 0.046 µmol/kg; in the series on Rattus norvegicus [9], 0.04 µmol/kg.

`CCCCN(CCC)C1CCc2c(cccc2OC)C1.Cl` (centres undefined): the Activity result in the series with Rattus norvegicus [1] is on record as “Non-toxic”. In addition, the figures for the Time with Rattus norvegicus [2] and in the series on Rattus norvegicus [6] were 106 min and 14 min, respectively. Moreover, the result in the series on Rattus norvegicus [3], with Rattus norvegicus [5], with Rattus norvegicus [7] and in the series on Rattus norvegicus [8] was inactive. In addition, the ED50 was determined as 0.036 µmol/kg in the series on Rattus norvegicus [4] and 0.04 µmol/kg in the series on Rattus norvegicus [9].

Consider `CCCCCN(CCC)C1CCc2c(O)cccc2C1.Cl` (centres undefined), for which the Activity entry in the series on Rattus norvegicus [1] is “Non-toxic”. Also, the Time in the series with Rattus norvegicus [2] came out at 75 min; in the series on Rattus norvegicus [6] it was 0 min. Besides, the result in the series on Rattus norvegicus [3], with Rattus norvegicus [5], with Rattus norvegicus [7] and in the series with Rattus norvegicus [8] was inactive. Besides, the ED50 with Rattus norvegicus [4] amounted to 0.019 µmol/kg; with Rattus norvegicus [9], 0.01 µmol/kg.

Regarding `Br.CCCN(C(C)C)C1CCc2c(O)cccc2C1` (centres undefined), the Activity entry in the series with Rattus norvegicus [1] was “Non-toxic”. The results for the Time with Rattus norvegicus [2] and in the series on Rattus norvegicus [6] were 55 min and 4 min, respectively. In addition, the outcome in the series with Rattus norvegicus [3], in the series on Rattus norvegicus [5], in the series with Rattus norvegicus [7] and in the series on Rattus norvegicus [8] was inactive. Besides, the figures for the ED50 in the series with Rattus norvegicus [4] and in the series with Rattus norvegicus [9] were 0.087 µmol/kg and 0.07 µmol/kg, respectively.

In the case of `CCCN(CC(C)(C)C)C1CCc2c(cccc2OC)C1.Cl` (centres undefined), in the series on Rattus norvegicus [1], the Activity entry was “Non-toxic”. Moreover, the result with Rattus norvegicus [3], in the series on Rattus norvegicus [5], in the series with Rattus norvegicus [7] and in the series with Rattus norvegicus [8] was inactive. The ED50 with Rattus norvegicus [4] and with Rattus norvegicus [9] was 0.19 µmol/kg each time.

As to `CCCNC1CCc2c(cccc2OC)C1.Cl` (centres undefined), in the series with Rattus norvegicus [1], the Activity result is “Non-toxic”. Moreover, the result in the series on Rattus norvegicus [3], with Rattus norvegicus [5], in the series on Rattus norvegicus [7] and with Rattus norvegicus [8] was inactive. The ED50 with Rattus norvegicus [4] was 0.43 µmol/kg; with Rattus norvegicus [9] it was 0.37 µmol/kg.

For the compound `CCCN(CCC)C1CCc2c(ccc(OC)c2OC)C1.Cl` (centres undefined), the Activity result in the series with Rattus norvegicus [1] is recorded as “Non-toxic”. The outcome in the series with Rattus norvegicus [3], in the series on Rattus norvegicus [5], in the series on Rattus norvegicus [7] and in the series on Rattus norvegicus [8] was inactive. The ED50 was 0.058 µmol/kg in the series with Rattus norvegicus [4] and 0.057 µmol/kg in the series on Rattus norvegicus [9].

As to `Br.CCCCCNC1CCc2c(O)cccc2C1` (centres undefined), the Activity entry in the series with Rattus norvegicus [1] is recorded as “Non-toxic”. Besides, the result with Rattus norvegicus [3], in the series on Rattus norvegicus [5], with Rattus norvegicus [7] and with Rattus norvegicus [8] was inactive. The ED50 in the series with Rattus norvegicus [9] is > 5 µmol/kg.

As to `CCCN(CCc1ccccc1)C1CCc2c(cccc2OC)C1.Cl` (centres undefined), in the series on Rattus norvegicus [1], the Activity result is given as “Non-toxic”. Besides, the result in the series with Rattus norvegicus [3], with Rattus norvegicus [5], with Rattus norvegicus [7] and with Rattus norvegicus [8] was inactive. Also, the ED50 in the series on Rattus norvegicus [4] turned out to be 0.24 µmol/kg; in the series with Rattus norvegicus [9] it was 0.29 µmol/kg.

Regarding `Br.CC(C)NC1CCc2c(O)cccc2C1` (centres undefined), the Activity result in the series with Rattus norvegicus [1] was “Non-toxic”. Besides, the result with Rattus norvegicus [3], in the series with Rattus norvegicus [5], in the series with Rattus norvegicus [7] and with Rattus norvegicus [8] was inactive. The ED50 in the series on Rattus norvegicus [9] was > 5 µmol/kg.

Regarding `Br.CNC1CCc2c(O)cccc2C1` (centres undefined), the Activity entry in the series on Rattus norvegicus [1] was “Non-toxic”. In addition, the outcome with Rattus norvegicus [3], in the series on Rattus norvegicus [5], in the series on Rattus norvegicus [7] and in the series with Rattus norvegicus [8] was inactive. Besides, the ED50 came to 1.2 µmol/kg in the series on Rattus norvegicus [4] and 1.1 µmol/kg with Rattus norvegicus [9].

Take `Br.CCCCNC1CCc2c(O)cccc2C1` (centres undefined): the Activity result in the series with Rattus norvegicus [1] is listed as “Non-toxic”. Besides, the result in the series on Rattus norvegicus [3], with Rattus norvegicus [5], in the series on Rattus norvegicus [7] and in the series with Rattus norvegicus [8] was inactive. In addition, the ED50 in the series with Rattus norvegicus [9] is > 5 µmol/kg.

With `Br.Oc1cccc2c1CCC(N1CCCCC1)C2` (centres undefined), the Activity entry with Rattus norvegicus [1] is reported as “Non-toxic”. Further, the result with Rattus norvegicus [3], with Rattus norvegicus [5], with Rattus norvegicus [7] and in the series with Rattus norvegicus [8] was inactive. For the same compound, the ED50 in the series on Rattus norvegicus [9] was > 5 µmol/kg.

As a reminder, the ED50 is the midpoint of the dose-response relation.
